Measurements published in ChEMBL document CHEMBL5137109, “Tunable Cysteine-Targeting Electrophilic Heteroaromatic Warheads Induce Ferroptosis” (J Med Chem, 2022).
Active and inactive are the calls of the source. The calls are words filed in the database; no cut-off is given here.

Assays:
HCT-116 = assay: Cytotoxicity against human HCT-116 cells assessed as reduction in cell viability incubated for 3 days by methylene blue staining based analysis; assay type: functional; details: HCT-116, 72 h
NCI-H522 [1] = assay: Cytotoxicity against human NCI-H522 cells assessed as reduction in cell viability incubated for 3 days by methylene blue staining based analysis; assay type: functional; details: NCI-H522, 72 h
NCI-H522 [2] = assay: Cytotoxicity against human NCI-H522 cells assessed as reduction in cell viability incubated for 3 days in presence of ferroptosis inhibitor, liproxstatin-1 by methylene blue staining based analysis; assay type: functional; details: NCI-H522, 72 h
In short: (§1)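 NCI-H522 cells seeded at 25×10³/well (n=3), adhered overnight, then exposed to compound with or without liproxstatin-1 (0.25 μM). After 3 days, methylene blue staining with HCl elution and A668. Results given as % relative to DMSO control, mean ± SD, n=3, one-way ANOVA. Fold change is IC50 (with liproxstatin-1)/IC50 (alone).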

[3] = Ratio of IC50 for cytotoxicity against human NCI-H522 cells in presence of ferroptosis inhibitor, liproxstatin-1 to IC50 for cytotoxicity against human NCI-H522 cells; assay type: functional
In short: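 NCI-H522 cells, 25*10³/well (n=3), plated overnight, treated with compound with or without Liproxstatin-1 (0.25 μM). After 3 days, methylene blue in 50% ethanol fix/stain 30 min RT, dye dissolved in 0.1N HCl, A668. Fold change = IC₅₀ with Liproxstatin-1 / IC₅₀ without.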

HT-1080 = assay: Cytotoxicity against human HT-1080 cells assessed as reduction in cell viability incubated for 3 days by methylene blue staining based analysis; assay type: functional; details: HT-1080, 72 h
MDA-MB-468 = assay: Cytotoxicity against human MDA-MB-468 cells assessed as reduction in cell viability incubated for 3 days by methylene blue staining based analysis; assay type: functional; details: MDA-MB-468, 72 h
MDA-MB-231 = assay: Cytotoxicity against human MDA-MB-231 cells assessed as reduction in cell viability incubated for 3 days by methylene blue staining based analysis; assay type: functional; details: MDA-MB-231, 72 h
HeLa = assay: Cytotoxicity against human HeLa cells assessed as reduction in cell viability incubated for 3 days by methylene blue staining based analysis; assay type: functional; details: 72 h
U2OS = assay: Cytotoxicity against human U2OS cells assessed as reduction in cell viability incubated for 3 days by methylene blue staining based analysis; assay type: functional; details: 72 h
[4] = Cytotoxicity against human WI-38 cells assessed as reduction in cell viability incubated for 3 days by methylene blue staining based analysis; assay type: toxicity
[5] = Cytotoxicity against mouse MEF cells assessed as reduction in cell viability incubated for 3 days by methylene blue staining based analysis; assay type: toxicity
[6] = Selectivity ratio of IC50 for human HCT-116 cells to IC50 for human NCI-H522 cells by methylene blue staining based analysis; assay type: functional
NCI-H522 [7] = assay: Induction of lipid peroxidation in human NCI-H522 cells assessed as increase in C11-BODIPY oxidation at 20 uM incubated for 6 hrs by flow cytometry; assay type: functional, cell-based
In short: (§2)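 NCI-H522 cells (~70% density) plated in dishes overnight, then treated with compound or DMSO plus C11-BODIPY 581/591 (1 μM) added at treatment. After 3 h or 6 h, cells washed, trypsinized, resuspended in PBS with 2% FBS and analysed by flow cytometry (preferably 20×10³ cells). Oxidation compared with DMSO treatment.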

NCI-H522 [8] = assay: Induction of lipid peroxidation in human NCI-H522 cells assessed as increase in C11-BODIPY oxidation at 40 uM incubated for 6 hrs by flow cytometry; assay type: functional, cell-based; in short: as §2
NCI-H522 [9] = assay: Induction of lipid peroxidation in human NCI-H522 cells assessed as increase in C11-BODIPY oxidation at 10 uM incubated for 6 hrs by flow cytometry; assay type: functional, cell-based; in short: as §2
NCI-H522 [10] = assay: Induction of lipid peroxidation in human NCI-H522 cells assessed as increase in C11-BODIPY oxidation at 5 uM incubated for 3 hrs by flow cytometry; assay type: functional, cell-based; in short: as §2
NCI-H522 [11] = assay: Induction of lipid peroxidation in human NCI-H522 cells assessed as increase in C11-BODIPY oxidation at 5 uM incubated for 6 hrs by flow cytometry; assay type: functional, cell-based; in short: as §2
NCI-H522 [12] = assay: Cytotoxicity against human NCI-H522 cells assessed as reduction in cell survival at 2 uM incubated for 3 days in presence of ferroptosis inhibitor, liproxstatin-1 by methylene blue staining based analysis; assay type: functional; details: time 3.0 day; in short: as §1
NCI-H522 [13] = assay: Cytotoxicity against human NCI-H522 cells assessed as time required to cause 50% irreversible cell death treated with compound followed by washing for every 30 mins for 6 hrs by methylene blue staining based analysis; assay type: functional
In short: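 NCI-H522 cells, 5*10³/well (n=3), plated overnight, then treated with compound or DMSO. Wells washed immediately after treatment and then at 30-min intervals up to 6 h; last wells not washed. Methylene blue in 50% ethanol fix/stain 30 min RT, dye dissolved in 0.1N HCl, A668. Each point taken as % survival of matching DMSO-treated cells.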

Compound | IC50 (HCT-116) [µM] | IC50 (NCI-H522 [1]) [µM] | further results
C#CC(=O)N1CCN(C(c2ccc(Cl)cc2)c2ccc(Cl)cc2)CC1 | 3.8 | 1.13 | IC50 (NCI-H522 [2]): 2.88 µM; Ratio IC50 [3]: 2.55; IC50 (HT-1080): 0.376 µM; IC50 (MDA-MB-468): 0.065 µM; IC50 (MDA-MB-231): 0.038 µM; IC50 (HeLa): 0.303 µM; IC50 (U2OS): 0.638 µM; IC50 at 3 days [4]: 0.5 µM; IC50 at 3 days [5]: 0.082 µM
CC#Cc1nc(C(=O)OCC)cs1 | > 40 | > 40 | –
Ic1nc2ccccc2o1 | > 40 | 11.7 | Ratio IC50 [6]: 3.41
C#Cc1nc(C(=O)N2CCN(CC)CC2)cs1 | – | > 1 | –
c1ccc2scnc2c1 [BENZO[D]THIAZOLE] | > 40 | > 40 | –
C#Cc1nc(C(=O)OCC)cs1 | > 40 | 2.67 | Ratio IC50 [6]: >14.98; Activity (NCI-H522 [7]): Active
Ic1nc2ccccc2[se]1 | > 40 | > 40 | –
c1ccc2[se]cnc2c1 | > 40 | > 40 | –
C#Cc1nc2ccccc2n1C | 19.4 | 8.14 | Ratio IC50 [6]: 2.37; Activity (NCI-H522 [8]): Active
C=Cc1nc(C(=O)OCC)cs1 | > 40 | > 40 | –
C=Cc1sc(-c2ccc(F)cc2)nc1C(=O)OCC | > 40 | > 40 | –
C#Cc1nc(/C=C/C(=O)N2CCN(C(c3ccc(Cl)cc3)c3ccc(Cl)cc3)CC2)cs1 | – | 0.006 | –
C#Cc1nc2ccccc2o1 | 11.6 | 1.26 | Ratio IC50 [6]: 9.12; Activity (NCI-H522 [9]): Active
C#Cc1nc(C(=O)Nc2ccccc2)cs1 | 4.88 | 0.66 | Ratio IC50 [6]: 7.39; Activity (NCI-H522 [10]): Active
C#CCNC(=O)c1cscn1 | > 40 | > 40 | –
C=Cc1nc2ccccc2s1 | > 40 | > 40 | –
Cc1onc(C(=O)N2CCN(C(c3ccc(Cl)cc3)c3ccc(Cl)cc3)CC2)c1[N+](=O)[O-] | > 1 | 0.044 | IC50 (NCI-H522 [2]): 34.5 µM; Ratio IC50 [3]: 784.431; IC50 (HT-1080): 0.022 µM; IC50 (MDA-MB-468): 0.066 µM; IC50 (MDA-MB-231): 0.02 µM; IC50 (HeLa): 0.253 µM; IC50 (U2OS): 0.822 µM; IC50 at 3 days [4]: 0.06 µM; IC50 at 3 days [5]: 0.016 µM
C#CCNC(=O)c1csc(Br)n1 | > 40 | > 40 | –
C#Cc1nc(C(=O)N2CCN(c3ccc(C(F)(F)F)cc3)CC2)cs1 | – | 0.037 | –
Cn1cnc2ccccc21 | > 40 | > 40 | –
C#Cc1nccs1 | > 40 | > 40 | –
Brc1nc2ccccc2s1 | > 40 | > 40 | –
O=C(CCl)N1CCN(C(c2ccc(Cl)cc2)c2ccc(Cl)cc2)CC1 | 1.64 | 0.752 | IC50 (NCI-H522 [2]): 3.1 µM; Ratio IC50 [3]: 4.12; IC50 (HT-1080): 0.302 µM; IC50 (MDA-MB-468): 1.75 µM; IC50 (MDA-MB-231): 0.494 µM; IC50 (HeLa): 2.11 µM; IC50 (U2OS): 1.71 µM; IC50 at 3 days [4]: 1.74 µM; IC50 at 3 days [5]: 0.352 µM
C=Cc1csc(Br)n1 | > 40 | > 40 | –

Compound | IC50 (HCT-116) [µM] | IC50 (NCI-H522 [1]) [µM] | further results
C#Cc1nc(C(=O)Nc2ccc(OC)cc2)cs1 | 8.39 | 0.67 | Ratio IC50 [6]: 12.52; Activity (NCI-H522 [10]): Active
C#Cc1csc(Br)n1 | > 40 | > 40 | –
C=Cc1nc2ccccc2o1 | > 40 | > 40 | –
C#Cc1nc(C(=O)Nc2ccc(Cl)cc2)cs1 | 15.9 | 0.54 | Ratio IC50 [6]: 29.4; Activity (NCI-H522 [11]): Active
Cn1c(Br)nc2ccccc21 | > 40 | > 40 | –
Cn1c(I)nc2ccccc21 | 17.5 | 1.02 | Ratio IC50 [6]: 17.16; Activity (NCI-H522 [12]): Active
C#Cc1ccccn1 | > 40 | > 40 | –
Brc1nc2ccccc2o1 | > 40 | > 40 | –
COC(=O)c1ccc([C@H]2c3[nH]c4ccccc4c3CC(C(=O)OC)N2C(=O)CCl)cc1 (some centres not stated) | – | – | IT50 (NCI-H522 [13]): 1.33 h
CC#CC1=Nc2ccccc2C(C)(C)O1 | > 40 | 8.4 | Ratio IC50 [6]: >4.76; Activity (NCI-H522 [8]): Active
C#Cc1nc(C(=O)N2CCN(c3ccc(Cl)cc3)CC2)cs1 | – | 0.028 | –
C#Cc1nc(/C=C/C(=O)Nc2ccc(Cl)cc2)cs1 | 23.2 | 0.37 | Ratio IC50 [6]: 62.64; Activity (NCI-H522 [10]): Active
C#CC1=Nc2ccccc2C(C)(C)O1 | 5.61 | 0.89 | Ratio IC50 [6]: 6.3; Activity (NCI-H522 [11]): Active
C#CCNC1CCC(c2csc(C#C)n2)=C1C (configuration not stated) | > 40 | 2.51 | Activity (NCI-H522 [7]): Active
N#Cc1nccs1 | > 40 | > 40 | –
Ic1nc2ccccc2s1 | > 40 | > 40 | –
CCOC(=O)c1csc(C#Cc2ccccc2)n1 | > 40 | > 40 | –
C#Cc1sc(-c2ccc(F)cc2)nc1C(=O)OCC | > 40 | 3.53 | Ratio IC50 [6]: 11.33; Activity (NCI-H522 [7]): Active
c1ccc2ocnc2c1 [BENZO[D]OXAZOLE] | > 40 | > 40 | –
Brc1nc2ccccc2[se]1 | > 40 | > 40 | –
C=Cc1nc2ccccc2[se]1 | > 40 | 12.2 | Ratio IC50 [6]: >3.27
C#Cc1ncccn1 | > 40 | > 40 | –
CC#Cc1nc2ccccc2s1 | > 40 | > 40 | –
C#Cc1nc(C(=O)N2CCN(c3ccc(F)cc3)CC2)cs1 | – | 0.064 | –
